Published values collected from several papers.
Each line is one published result; the experiments were not run side by side.
SRD5A1: 3-oxo-5-alpha-steroid 4-dehydrogenase 1 (SRD5A1, Homo sapiens, UniProt P18405)
HTR2A: 5-hydroxytryptamine receptor 2A (HTR2A, Homo sapiens, UniProt P28223)

Cc1cc(F)cc2c(CCC(=O)N[C@@H]3C(=O)NC[C@H]3O)c(-c3ccc(F)cc3)[nH]c12 — inhibition (Cannabinoid receptor 1 (CNR1, Homo sapiens, UniProt P21554); cell-free assay; 10 µM): -2%
COC(=O)C=Cc1ccc(OC)c(OC)c1 — inhibition (SRD5A1; enzyme activity in cells; inhibitor; HaCaT; 50 µM): 26.1%
COc1cc2c3c(c1OC)-c1c(OC)ccc(N4CCOCC4)c1CC3N(C)CC2 (stereo not drawn) — inhibition (HTR2A; ligand displacement; radioligand; 10 µM): 49%
Cc1cc(O)c(-c2ccc([C@@H](C)CN(C)C)cc2)c2c1[nH]c(=O)c1sccc12 — inhibition (Serine/threonine-protein kinase VRK2 (VRK2, Homo sapiens, UniProt Q86Y07); enzyme activity; inhibitor; 0.1 µM): 3.23%
CCN1/C(=C/C(C)=O)Sc2ccc(F)cc21 — inhibition (Endothelin-1 receptor (EDNRA, Homo sapiens, UniProt P25101); ligand displacement; radioligand; 10 µM): 9.86%
COC(=O)C=Cc1ccc(OC(C)=O)c(OC)c1 — inhibition (SRD5A1; enzyme activity in cells; inhibitor; HaCaT; 50 µM): 26.4%
CC[N+]1(C)CCc2cc(OC)c(OC)c3c2C1Cc1cccc(OC)c1-3 (stereo not drawn) — inhibition (HTR2A; ligand displacement; radioligand; 10 µM): 3%
NC/C(=C\F)COc1cccc(Cn2c(=S)[nH]c(=O)c3[nH]cnc32)c1 — inhibition (Hepatic sodium/bile acid cotransporter (SLC10A1, Homo sapiens, UniProt Q14973); transporter uptake; inhibitor; 30 µM): < 50%
CC(=O)Oc1ccc(C=CC(=O)O)cc1OC(C)=O — inhibition (SRD5A1; enzyme activity in cells; inhibitor; HaCaT; 50 µM): 12.2%
